Assays:
[1] = target: hERG (Homo sapiens, UniProt Q12809); assay: Patch-clamp electrophysiology of hERG blockade in HEK 293 cells; type: cell-based; details: for IC50: read-out: IC50 at hERG, patch-clamp, whole cell tail currents
Method in brief: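 Whole-cell patch clamp of hERG (described as mutants) expressed in HEK 293 cells. Pipette: 10 mM KCl, 110 mM K-aspartate, 5 mM MgCl2, 5 mM Na2ATP, 10 mM EGTA, 5 mM HEPES, 1 mM CaCl2, pH 7.2. Holding at −80 mV, 1-s step to +50 mV, tail current read at −100 mV. Test compound freshly dissolved in Tyrode, used within two hours.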

[2] = target: rDAT (Rattus norvegicus, UniProt P23977); assay: Radioligand binding assay of rDAT with [3H]WIN35,428 in rat striatal membranes
rDAT, sequence (P23977 whole entry): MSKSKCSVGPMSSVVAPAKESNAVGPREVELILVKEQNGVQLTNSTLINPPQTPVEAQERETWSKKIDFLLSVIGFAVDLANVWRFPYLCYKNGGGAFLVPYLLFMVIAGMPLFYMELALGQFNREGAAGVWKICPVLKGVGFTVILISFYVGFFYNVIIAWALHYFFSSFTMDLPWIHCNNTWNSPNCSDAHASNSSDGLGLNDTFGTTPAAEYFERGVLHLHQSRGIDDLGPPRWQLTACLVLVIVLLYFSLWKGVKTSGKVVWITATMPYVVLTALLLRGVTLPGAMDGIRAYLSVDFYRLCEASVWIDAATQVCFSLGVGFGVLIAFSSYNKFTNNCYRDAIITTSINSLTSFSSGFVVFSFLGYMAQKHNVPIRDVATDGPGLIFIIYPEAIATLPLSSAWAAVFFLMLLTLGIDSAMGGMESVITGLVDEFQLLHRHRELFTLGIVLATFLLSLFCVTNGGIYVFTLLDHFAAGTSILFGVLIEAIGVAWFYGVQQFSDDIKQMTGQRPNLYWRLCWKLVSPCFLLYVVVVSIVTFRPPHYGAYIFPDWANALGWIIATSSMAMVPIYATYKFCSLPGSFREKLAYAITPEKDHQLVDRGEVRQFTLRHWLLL

hERG, sequence (Q12809 whole entry): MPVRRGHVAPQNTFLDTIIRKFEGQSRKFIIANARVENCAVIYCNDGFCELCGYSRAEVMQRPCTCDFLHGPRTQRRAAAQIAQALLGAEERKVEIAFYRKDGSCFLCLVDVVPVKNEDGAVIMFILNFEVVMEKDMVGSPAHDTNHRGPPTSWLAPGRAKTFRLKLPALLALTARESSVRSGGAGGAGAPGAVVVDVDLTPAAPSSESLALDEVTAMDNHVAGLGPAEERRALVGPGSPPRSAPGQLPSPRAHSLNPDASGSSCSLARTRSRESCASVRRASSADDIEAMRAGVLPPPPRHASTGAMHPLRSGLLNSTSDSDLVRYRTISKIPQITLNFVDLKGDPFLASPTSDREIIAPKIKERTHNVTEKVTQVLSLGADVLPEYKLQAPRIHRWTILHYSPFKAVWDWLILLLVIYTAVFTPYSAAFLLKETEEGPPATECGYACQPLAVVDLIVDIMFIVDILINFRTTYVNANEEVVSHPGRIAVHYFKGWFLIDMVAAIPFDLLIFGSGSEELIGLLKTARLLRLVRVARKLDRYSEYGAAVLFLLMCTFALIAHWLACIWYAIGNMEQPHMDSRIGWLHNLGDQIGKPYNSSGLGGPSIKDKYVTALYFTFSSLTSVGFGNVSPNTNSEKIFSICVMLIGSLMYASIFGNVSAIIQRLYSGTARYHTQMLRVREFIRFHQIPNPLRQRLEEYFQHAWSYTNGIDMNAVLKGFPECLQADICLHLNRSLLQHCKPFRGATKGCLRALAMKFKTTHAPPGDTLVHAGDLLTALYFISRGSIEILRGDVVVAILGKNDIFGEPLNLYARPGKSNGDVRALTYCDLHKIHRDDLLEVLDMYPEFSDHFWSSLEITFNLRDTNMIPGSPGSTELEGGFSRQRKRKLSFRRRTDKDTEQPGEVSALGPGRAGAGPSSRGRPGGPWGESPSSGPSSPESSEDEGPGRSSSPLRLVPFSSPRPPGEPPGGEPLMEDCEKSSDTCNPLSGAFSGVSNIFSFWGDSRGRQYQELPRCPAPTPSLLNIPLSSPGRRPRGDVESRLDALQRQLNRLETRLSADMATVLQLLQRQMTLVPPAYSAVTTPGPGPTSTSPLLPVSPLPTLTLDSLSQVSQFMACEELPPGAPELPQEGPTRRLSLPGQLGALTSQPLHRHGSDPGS

Structure (SMILES)	IC50 [1] [µM]	fold higher affinity than JJC8-016 at DAT ([2]; ratio of Ki values, JJC8-088 versus JJC8-016)	Ki ([2]; read-out: Ki at DAT, [3H]WIN35,428 as the radioligand) [µM]	fold lower affinity than JJC8-016 at hERG ([1]; ratio of IC50 values, JJC8-088 versus JJC8-016)
Fc1ccc(C(SCCNCCCc2ccccc2)c2ccc(F)cc2)cc1 [JJC8-016]	0.06	–	–	–
[O-][S+](CCN1CCN(CC(O)Cc2ccccc2)CC1)C(c1ccc(F)cc1)c1ccc(F)cc1 (centres unmarked) [JJC8-088]	0.13	~ 90 fold	0.0026	~ 2 fold
